Measured values collected from several papers.

COc1ccc2c(Cc3ccccc3F)c3[n+](cc2c1OC)CCc1cc2c(cc1-3)OCO2.[Br-]
clearance (rat; plasma; intravenous; 5 mg/kg): 672 mL/min/kg

COc1ccc(C(C)=O)c(O)c1
CL/F (male Sprague-Dawley rat; plasma; oral; 100 mg/kg): 44.2 mL/min/kg

CCc1nc(C(N)=O)c(Nc2ccc(N3CCC(N4CCN(C)CC4)CC3)c(OC)c2)nc1NC1CCOCC1
CL/F (rat; plasma; oral; 10 mg/kg): 0.9 L/h

CCOC(=O)[C@@]12C[C@@H]1[C@@H](n1ccc3c(NC)nc(C#Cc4ccc(Cl)s4)nc31)[C@H](O)[C@@H]2O
clearance (male Sprague-Dawley rat; plasma; intravenous; 0.5 mg/kg): 302 mL/min/kg

Oc1c(-n2ccnn2)cnn1-c1cc(N2CCOCC2)ncn1
clearance (male rat; blood; intravenous; 5 mg/kg): 18.3 mL/min/kg

Oc1c(Br)cc(Cl)c2cccnc12
CL/F (Sprague-Dawley rat; plasma; subcutaneous; 10 mg/kg): 31.7 mL/min/kg

COCCOC(=O)C1=C(C)NC(C)=C(C(=O)OC(C)C)C1c1cccc([N+](=O)[O-])c1 (stereo not drawn)
clearance (male Sprague-Dawley rat; plasma; intravenous; 3 mg/kg): 0.025 mL/min/kg

CCCC[C@@H]1NC(=O)[C@H](Cc2ccc(O)cc2)NC(=O)[C@@H]2CCCN2C(=O)[C@H](CC(=O)O)NC(=O)[C@H](C)NC(=O)[C@H](Cc2ccccc2)NC(=O)[C@@H]2CSCCC(=O)N3CN(CN(C3)C(=O)CCSC[C@@H](C(=O)N[C@@H](C)C(N)=O)NC1=O)C(=O)CCSC[C@H](NC(C)=O)C(=O)N[C@@H](CC(C)(C)C)C(=O)N1CCC[C@H]1C(=O)N[C@@H](CCC(=O)O)C(=O)N[C@H](CCCCNC(=O)CCc1cn(CCOCCOCCOCCOCCOCCOCCOCCOCCOCCOCCNC(=O)c3cc(C(=O)NCCOCCOCCOCCOCCOCCOCCOCCOCCOCCOCCn4cc(CCC(=O)NCCCC[C@H]5NC(=O)[C@H](CCC(=O)O)NC(=O)[C@@H]6CCCN6C(=O)[C@H](CC(C)(C)C)NC(=O)[C@@H](NC(C)=O)CSCCC(=O)N6CN7CN(C6)C(=O)CCSC[C@H](NC(=O)[C@H](Cc6ccc(O)cc6)NC(=O)[C@@H]6CCCN6C5=O)C(=O)N[C@@H](Cc5ccccc5)C(=O)N[C@@H](C)C(=O)N[C@@H](CC(=O)O)C(=O)N5CCC[C@H]5C(=O)N[C@@H](Cc5ccc(O)cc5)C(=O)N[C@@H](CCCC)C(=O)N[C@H](C(=O)N[C@@H](C)C(N)=O)CSCCC7=O)nn4)cc(C(=O)NCCOCCOCCOCCOCCOCCOCCOCCOCCOCCOCCn4cc(CCC(=O)N[C@H]5CSCCC(=O)N6CN7CN(C6)C(=O)CCSC[C@H](NC(=O)[C@@H](CC(=O)O)NC(=O)[C@H](Cc6cccc8ccccc68)NC(=O)[C@@H]6CCCN6C5=O)C(=O)N[C@@H](CCSC)C(=O)N[C@@H](CCCCNC(=N)N)C(=O)N[C@@H](CC(=O)O)C(=O)N[C@@H](Cc5c[nH]c6ccccc56)C(=O)N[C@@H](CO)C(=O)N[C@@H]([C@@H](C)O)C(=O)N5CCC[C@H]5C(=O)N5C[C@H](O)C[C@H]5C(=O)N[C@@H](Cc5c[nH]c6ccccc56)C(=O)N[C@H](C(N)=O)CSCCC7=O)nn4)c3)nn1)C(=O)N1CCC[C@H]1C(=O)N[C@@H](Cc1ccc(O)cc1)C(=O)N2
clearance (rat; plasma; intravenous; 2 mg/kg): 9.2 mL/min/kg

Cc1c(-c2ccccc2)cccc1N1C(=O)c2cc(CN[C@H](C(=O)O)C(C)O)c(OCc3cccc(C#N)c3)cc2C1=O (stereo partly drawn)
clearance (Sprague-Dawley rat; plasma; intravenous; 5 mg/kg): 5.66 mL/min/kg

O=C(Nc1cc(F)c(F)c(F)c1)c1ccc(F)c(S(=O)(=O)NCc2cccc(B(O)O)c2)c1
clearance (male Sprague-Dawley rat; plasma; intravenous; 2 mg/kg): 137 mL/min/kg

O=C(c1cc(Cc2n[nH]c(=O)c3ccccc23)ccc1F)N1CCN(C(=O)C2CC2)CC1
clearance (female Sprague-Dawley rat; plasma; intravenous): 2.22 mL/min

COc1ccc2c(=O)n(C)c(-c3ccccc3)nc2c1
clearance (male Sprague-Dawley rat; plasma; intravenous; 2 mg/kg): 39 mL/min/kg
